From ChEMBL document CHEMBL1949592, “Synthesis and antiviral activity of 2'-deoxy-2'-fluoro-2'-C-methyl-7-deazapurine nucleosides, their phosphoramidate prodrugs and 5'-triphosphates” (Bioorg Med Chem Lett, 2011)
Activity calls are given as the source filed them. The rule behind the calls is not given here.

Assays:
Huh-7 = experiment: (§1) Cytotoxicity against human HuH7 cells assessed as reduction of 50% rRNA level after 96 hrs; type: cell-based; settings: huh-7, 96 h
Outline: (§2)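 Huh-7 cells carrying the HCV replicon were exposed to compound for 96 h. Toxicity was read as a fall in cellular rRNA.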

Hepatitis C virus = experiment: Antiviral activity against Hepatitis C virus infected in human HuH7 cells assessed as decrease in viral RNA level after 96 hrs by RT-PCR; type: functional, organism-based, Hepacivirus hominis; settings: Huh-7, 96 h
Hepatitis B virus = experiment: Antiviral activity against wild type Hepatitis B virus infected in hepatocytes; type: functional, organism-based; settings: Hepatocyte
Vero = experiment: Cytotoxicity against african green monkey Vero cells after 3 days by hemocytometer analysis; type: cell-based; settings: Chlorocebus sabaeus, 72 h
CCRF-CEM = experiment: Cytotoxicity against human CEM cells after 6 days by trypan blue exclusion method; type: cell-based; settings: 144 h
PBMC = experiment: Cytotoxicity against human PBMC after 6 days by trypan blue exclusion method; type: cell-based; settings: 144 h
[1] = test system: Human immunodeficiency virus 1; experiment: Antiviral activity against HIV1 LAV1 infected in PHA-stimulated human PBMC assessed as reduction in RT activity after 6 days by micromethod-based beta scintillation counting; type: functional, organism-based; settings: Human immunodeficiency virus 1, LAV1, 144 h
[2] = as §1; type: cell-based, Huh-7; settings: HuH7 cells; outline: as §2
HepG2 = experiment: Cytotoxicity against human HepG2 cells by neutral red dye uptake assay; type: cell-based

Structure (SMILES) | CC50 (Huh-7) [µM] | EC50 (Hepatitis C virus) [µM] | Activity (Hepatitis B virus) | IC50 (Vero) [µM] | IC50 (CCRF-CEM) [µM] | IC50 (PBMC) [µM] | EC50 [1] [µM] | EC90 [1] [µM] | EC90 (Hepatitis C virus) [µM] | CC50 at 96 h [2] [µM] | Activity (HepG2)
COC(=O)/C=C/c1cn([C@H]2O[C@H](CO)[C@@H](O)[C@@]2(C)F)c2ncnc(N)c12 | > 10 | > 10 | inactive | > 100 | > 100 | > 100 | 0.71 | 9.5 | – | – | –
COC(=O)/C=C/c1cn([C@@H]2O[C@H](CO)[C@@H](O)[C@@]2(C)F)c2ncnc(N)c12 | – | > 10 | – | > 100 | > 100 | > 100 | > 100 | > 100 | > 10 | – | –
C[C@@]1(O)[C@H](O)[C@@H](CO)O[C@H]1n1ccc(N)nc1=O | > 10 | 2.8 | – | > 100 | 54.4 | 47.4 | 47.5 | 100 | 9.6 | – | –
C=Cc1cn([C@@H]2O[C@H](CO)[C@@H](O)[C@@]2(C)F)c2ncnc(N)c12 | 4.5 | 1.8 | – | 10.1 | 3.5 | 4.8 | 14.7 | 44.8 | 7.6 | – | –
C[C@@]1(F)[C@H](O)[C@@H](CO)O[C@@H]1n1cc(I)c2c(N)ncnc21 | – | 7 | Active | 65.9 | 40.9 | > 100 | > 100 | > 100 | 24.9 | > 33 | Toxic
C[C@@]1(F)[C@H](O)[C@@H](CO)O[C@H]1n1cc(Br)c2c(N)ncnc21 | < 10 | < 10 | – | 53.1 | 50.5 | 74.2 | > 100 | > 100 | > 10 | – | –
C[C@@]1(F)[C@H](O)[C@@H](CO)O[C@@H]1n1cc(C#Cc2ccccc2)c2c(N)ncnc21 | > 10 | > 10 | inactive | 51.3 | 15.7 | 40.8 | 7.7 | 38 | > 10 | – | –
C#Cc1cn([C@@H]2O[C@H](CO)[C@@H](O)[C@@]2(C)F)c2ncnc(N)c12 | – | < 10 | – | > 100 | > 100 | 94.1 | 59.1 | > 100 | – | – | –
COc1ncnc2c1ccn2[C@@H]1O[C@H](CO)[C@@H](O)[C@@]1(C)F | – | > 10 | – | > 100 | > 100 | > 100 | 24.8 | 85.6 | > 10 | – | –
C[C@@]1(F)[C@H](O)[C@@H](CO)O[C@@H]1n1cc(F)c2c(N)ncnc21 | > 10 | > 10 | – | > 100 | 8.1 | > 100 | > 100 | – | – | – | –
C[C@@]1(F)[C@H](O)[C@@H](CO)O[C@@H]1n1cc(Cl)c2c(N)ncnc21 | – | < 10 | – | > 100 | 96 | > 100 | > 100 | > 100 | – | – | –
C#Cc1cn([C@H]2O[C@H](CO)[C@@H](O)[C@@]2(C)F)c2nc(N)nc(N)c12 | > 10 | > 10 | inactive | 61.7 | 26.5 | 54 | 7.1 | 59.1 | > 10 | – | –
C[C@@]1(F)[C@H](O)[C@@H](CO)O[C@@H]1n1ccc2c(N)nc(N)nc21 | – | > 10 | – | > 100 | > 100 | > 100 | > 100 | > 100 | – | – | –
Cc1cn([C@H]2C[C@H](N=[N+]=[N-])[C@@H](CO)O2)c(=O)[nH]c1=O [ZIDOVUDINE] | > 10 | > 10 | – | – | – | > 100 | 0.0033 | 0.028 | > 10 | – | –
CCOC(=O)[C@H](C)NP(=O)(OC[C@H]1O[C@@H](n2cc(I)c3c(N)nc(N)nc32)[C@](C)(F)[C@@H]1O)Oc1ccccc1 (stereo not given in full) | > 10 | > 10 | – | 65.1 | > 100 | 67.4 | 26.7 | > 100 | > 10 | – | –
C#Cc1cn([C@@H]2O[C@H](CO)[C@@H](O)[C@@]2(C)F)c2nc(N)nc(N)c12 | – | > 10 | – | > 100 | > 100 | > 100 | 84.4 | > 100 | – | – | –
COc1ncnc2c1ccn2[C@H]1O[C@H](CO)[C@@H](O)[C@@]1(C)F | > 10 | > 10 | – | > 100 | > 100 | > 100 | ≥ 100 | ≥ 100 | – | – | –

Structure (SMILES) | CC50 (Huh-7) [µM] | EC50 (Hepatitis C virus) [µM] | Activity (Hepatitis B virus) | IC50 (Vero) [µM] | IC50 (CCRF-CEM) [µM] | IC50 (PBMC) [µM] | EC50 [1] [µM] | EC90 [1] [µM] | EC90 (Hepatitis C virus) [µM] | CC50 at 96 h [2] [µM] | Activity (HepG2)
C[C@@]1(F)[C@H](O)[C@@H](CO)O[C@H]1n1cc(C#Cc2ccccc2)c2c(N)ncnc21 | < 10 | < 10 | Active | 45.7 | 11.6 | 41.1 | 10.7 | 31.1 | – | – | Toxic
CCOC(=O)[C@H](C)NP(=O)(OC[C@H]1O[C@@H](n2cc(I)c3c(N)ncnc32)[C@](C)(F)[C@@H]1O)Oc1ccccc1 (stereo not given in full) | > 10 | > 10 | – | 17.8 | 13.5 | 17.4 | 58.1 | > 100 | > 10 | – | –
CCc1cn([C@@H]2O[C@H](CO)[C@@H](O)[C@@]2(C)F)c2ncnc(N)c12 | – | < 10 | – | > 100 | > 100 | 20.7 | 19 | > 100 | – | – | –
C[C@@]1(F)[C@H](O)[C@@H](CO)O[C@H]1n1cc(Cl)c2c(N)ncnc21 | > 10 | < 10 | – | > 100 | > 100 | 18.5 | 82.4 | – | > 10 | – | –
C[C@@]1(F)[C@H](O)[C@@H](CO)O[C@@H]1n1cc(Br)c2c(N)ncnc21 | > 10 | < 10 | – | 71.1 | 76 | 89.1 | ≥ 100 | – | – | – | –
C[C@@]1(F)[C@H](O)[C@@H](CO)O[C@H]1n1cc(I)c2c(N)ncnc21 | – | 1.1 | – | 21.4 | 24 | 53.2 | 94 | > 100 | > 33 | 10.4 | –
C[C@@]1(F)[C@H](O)[C@@H](CO)O[C@@H]1n1ccc2c(N)ncnc21 | – | > 10 | – | > 100 | > 100 | > 100 | > 100 | – | – | – | –
C[C@@]1(F)[C@H](O)[C@@H](CO)O[C@@H]1n1cc(I)c2c(N)nc(N)nc21 | – | > 10 | – | > 100 | > 100 | > 100 | > 100 | > 100 | – | – | –
C=Cc1cn([C@H]2O[C@H](CO)[C@@H](O)[C@@]2(C)F)c2ncnc(N)c12 | 8.3 | 5.6 | – | 14.6 | 16 | 21 | 35.5 | 65.2 | 18.4 | – | –
CCc1cn([C@H]2O[C@H](CO)[C@@H](O)[C@@]2(C)F)c2ncnc(N)c12 | > 10 | > 10 | – | > 100 | > 100 | > 100 | 95.5 | – | > 10 | – | –
CCOC(=O)[C@H](C)NP(=O)(OC[C@H]1O[C@@H](n2cc(F)c3c(N)ncnc32)[C@](C)(F)[C@@H]1O)Oc1ccccc1 (stereo not given in full) | > 10 | > 10 | – | > 100 | > 100 | > 100 | 39.4 | 98.8 | > 10 | – | –
CNc1ncnc2c1c(F)cn2[C@@H]1O[C@H](CO)[C@@H](O)[C@@]1(C)F | > 10 | > 10 | – | > 100 | > 100 | > 100 | > 100 | > 100 | > 10 | – | –
C[C@@]1(F)[C@H](O)[C@@H](CO)O[C@H]1n1ccc2c(N)ncnc21 | > 10 | > 10 | – | > 100 | > 100 | > 100 | > 100 | > 100 | > 10 | – | –
C[C@@]1(F)[C@H](O)[C@@H](CO)O[C@H]1n1cc(I)c2c(N)nc(N)nc21 | > 10 | > 10 | – | 62.8 | 85.4 | 72.9 | 99.5 | – | > 10 | – | –
CNc1ncnc2c1c(F)cn2[C@H]1O[C@H](CO)[C@@H](O)[C@@]1(C)F | – | > 10 | – | > 100 | > 100 | > 100 | > 100 | – | – | – | –
C#Cc1cn([C@H]2O[C@H](CO)[C@@H](O)[C@@]2(C)F)c2ncnc(N)c12 | > 10 | < 10 | – | > 100 | > 100 | > 100 | 95.2 | – | > 10 | – | –
C[C@@]1(F)[C@H](O)[C@@H](CO)O[C@H]1n1cc(F)c2c(N)ncnc21 | – | > 10 | – | > 100 | > 100 | > 100 | > 100 | > 100 | > 10 | – | –
